# A selection: hits, their analogues and other compounds. The true share with any hit is near 3.5%.
# TCR-CD3 inh: human TCR-CD3 binding inhibition | AID 651800 | TAMRA-labeled TCR probe fluorescence, biochemical | inhibition, % at 9.4 µM | hit rate 0.37% among 360,000;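 further: recombinant mutant TCR 2C K166C tagged with TAMRA read by polarization; 0% = receptor in buffer alone and 100% = receptor with positive control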
# SIAE primary: human SIAE inhibition, primary screen; SIAE FP-Rh probe binding, fluorescence polarization; inhibition, % at 9.66 µM; hit rate 0.69% among 370,000; Q9HAT2;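 active means inhibition above a cutoff: mean of compounds within the control limits plus 3 SD of those, cut at about 17% in these data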;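 further: 0% = plate median of compound wells and 100% = probe without SIAE protein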
# rCAG binder: binds r(CAG) RNA repeats; r(CAG) RNA repeat, TO-PRO-1 dye displacement fluorescence; inhibition, % at 3 µM; AID 651821; hit rate 1.3% among 370,000;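 active means inhibition above the plate cutoff, the mean of all test compounds on that plate plus 3 SD, cut at about 35% in these data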;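 further: 0% = DMSO alone and 100% = 100 µM mitoxantrone as full dye displacement; higher means more dye released from RNA so lower well fluorescence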
# PRMT1 FP inh: inhibitors of human PRMT1. recombinant PRMT1, activity-based probe fluorescence polarization. Q99873. inhibition, % at 2.79 µM. hit rate 1.3% among 370,000;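 active means inhibition above about 21% made by adding two undisclosed values, limit read from the data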
# ABHD4 inh: inhibitors of mouse ABHD4 | hit rate 0.54% among 370,000 | inhibition, % at 8.92 µM | purified mABHD4, FP-Rh probe fluorescence polarization;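 active means inhibition exceeding the mean over every tested compound plus 3 SD, cut at about 30% in these data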;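 further: 0% = plate median of compound wells and 100% = S159A mutant with DMSO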
#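 Doses – 8.92 µM, single dose · Material – wild-type mouse ABHD4 protein · Replication – single well per compound (singlicate) · Measure – percent inhibition of probe binding, normalized to plate controls · Schedule – 45 min compound pre-incubation plus 60 min probe step, 25 °C · Detection – fluorescence polarization with parallel and perpendicular emission, 525/598 nm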
# HTRA1 inhibitor: HTRA1 (human) protease inhibition | Q92743 | recombinant HTRA1, FP-rhodamine activity-based probe, fluorescence polarization | inhibition, % at 5.96 µM | hit rate 0.5% among 340,000 | AID 504803; in the data active means inhibition above about 36%;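 further: 0% = enzyme with DMSO and 100% = wells lacking enzyme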
# Target sequence (Q92743 whole entry, looked up): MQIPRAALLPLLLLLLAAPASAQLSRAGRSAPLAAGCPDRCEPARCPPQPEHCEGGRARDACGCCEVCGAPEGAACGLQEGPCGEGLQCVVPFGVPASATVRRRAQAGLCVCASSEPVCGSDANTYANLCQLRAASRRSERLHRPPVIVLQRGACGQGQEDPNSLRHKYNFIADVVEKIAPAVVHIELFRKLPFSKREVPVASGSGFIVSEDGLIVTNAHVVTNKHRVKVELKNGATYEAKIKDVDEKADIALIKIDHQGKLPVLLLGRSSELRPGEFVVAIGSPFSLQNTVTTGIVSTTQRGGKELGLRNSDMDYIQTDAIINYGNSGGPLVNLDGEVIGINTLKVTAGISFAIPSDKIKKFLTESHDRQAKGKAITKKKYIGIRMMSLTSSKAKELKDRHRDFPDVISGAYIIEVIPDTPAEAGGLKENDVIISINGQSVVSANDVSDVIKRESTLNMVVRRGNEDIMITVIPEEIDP
# HTRA1 conf: confirmation of human HTRA1 inhibitors | recombinant HTRA1, FP-rhodamine activity-based probe, fluorescence polarization | inhibition, % at 5.96 µM | shares compounds with HTRA1 inhibitor | hit rate 66% among 1,600;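 active means mean inhibition over three repeats above a set limit taken from the earlier primary screen, cut at about 37% in these data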;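 further: 0% = HTRA1 with DMSO and 100% = wells lacking HTRA1; inhibitors block probe binding so polarization drops and inhibition rises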
# BSA TAMRA ctr: BSA probe counter-screen for TCR-CD3 inhibitors; shares compounds with TCR-CD3 inh; TAMRA-labeled BSA probe fluorescence counterscreen; inhibition, % at 9.4 µM; hit rate 10% among 1,200; in the data active means inhibition above about 23%;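 further: 0% = buffer low control and 100% = reference high control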
# TCR-CD3 conf: TCR-CD3 interaction inhibition, confirmation; shares compounds with TCR-CD3 inh; TAMRA-labeled TCR probe fluorescence binding assay; inhibition, % at 9.4 µM; hit rate 48% among 1,200
# rCAG binder conf: r(CAG) RNA repeat binding, confirmation; shares compounds with rCAG binder; TO-PRO-1 dye displacement fluorescence; inhibition, % at 3 µM; hit rate 70% among 4,300;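 active means inhibition above a per-plate cutoff, the mean inhibition of sample wells plus 3 SD, cut at about 35% in these data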;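 further: loss of TO-PRO-1 fluorescence as compound displaces dye from 1x1 AA loop RNA; 0% = DMSO only wells and 100% = 100 µM mitoxantrone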
# dCAG dye counter: DNA CAG dye complex inhibition counter-screen; d(CAG) DNA oligo TO-PRO-1 dye displacement, fluorescence; AID 652068; shares compounds with rCAG binder; hit rate 94% among 4,300; inhibition, % at 3 µM;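 active means inhibition above its plate's cutoff, the mean test-well inhibition plus 3 SD, cut at about 4.8% in these data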;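 further: 0% = DNA dye mix with DMSO and 100% = 100 µM mitoxantrone; hits displace the dye from DNA and so lower well fluorescence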
# ABHD4 confirm: confirmation of mouse ABHD4 inhibitors | shares compounds with ABHD4 inh | purified mABHD4, FP-Rh probe fluorescence polarization | inhibition, % at 8.92 µM | hit rate 55% among 1,800;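 active means mean inhibition across replicates above the hit cutoff set in the primary screen, cut at about 30% in these data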;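 further: 0% = wild-type ABHD4 with DMSO and 100% = catalytically dead S159A mutant with DMSO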
# Active calls of the source: *; nt = no result given. Unless noted, no stated cut-off is given here; in the data, active means inhibition above about 19%; inactive means the rest.
SMILES,TCR-CD3 inh,SIAE primary,rCAG binder,PRMT1 FP inh,ABHD4 inh,HTRA1 inhibitor,HTRA1 conf,others
CCCCCCCCCCCCCCCC[N+](C)(C)C,6,5,7,-1,32*,54*,78*,ABHD4 confirm=55*
COC(=O)[C@H]1C[C@@]2(C)c3ccccc3N[C@H]2N1,nt,3,2,2,0,nt,nt,
CCC(=O)c1ccc(OCC(=O)N2CCN(CC(=O)Nc3ccccc3C(F)(F)F)CC2)cc1,-1,6,-3,2,5,-2,nt,
Cc1ccc2c(c1Cl)NC(C(=O)O)C1CC(Sc3ccccc3[N+](=O)[O-])C(Cl)C21 (stereo unspecified),nt,nt,nt,nt,nt,43*,41*,
C#C[C@]1(O)CC[C@H]2[C@@H]3CCC4=CC(=O)CC[C@]4(C)[C@H]3CC[C@@]21C,20*,8,0,-2,-3,7,nt,BSA TAMRA ctr=0;TCR-CD3 conf=0
CN(C)[C@@H]1C(=O)C(C(N)=O)=C(O)[C@@]2(O)C(=O)C3=C(O)c4c(O)cccc4[C@@](C)(O)C3[C@H](O)C12 (stereo partly specified),27*,17,55*,36*,68*,43*,11,BSA TAMRA ctr=-2;TCR-CD3 conf=11;rCAG binder conf=21;dCAG dye counter=7.5*;ABHD4 confirm=22
O=C(N/N=C/c1c(O)n(CCc2ccccc2)c(=O)[nH]c1=O)c1ccccc1,37*,-1,7,-2,9,nt,nt,BSA TAMRA ctr=-6;TCR-CD3 conf=6
O=c1c2ccccc2nc(/C=C/c2ccc(O)c(O)c2)n1-c1ccccc1,4,-10,15,15,19,64*,87*,
COc1ccccc1N,3,-3,2,-2,7,nt,nt,
CCOC(=O)CC[C@@H]1CC[C@]2(CCCN(Cc3ccccn3)C2)O1,nt,0,0,3,4,nt,nt,
CCOc1ccc(N2C(=O)/C(=C\c3cccs3)C(=O)NC2=S)cc1,-63,-37,39*,19,-123,nt,nt,rCAG binder conf=9;dCAG dye counter=7.3*
CN1CCC(c2c[nH]c3ccccc23)C1 (stereo unspecified),23*,-5,3,-2,3,4,nt,BSA TAMRA ctr=1;TCR-CD3 conf=3
O=c1[nH]c(=S)n(C2CC2)c(O)c1/C=N/Nc1cccc2ccccc12,-4,11,34,13,27,41*,22,
COc1ccc(N2C(=O)/C(=C/c3ccc(C)o3)C(=O)NC2=S)c(OC)c1,17,5,44*,18,12,2,nt,
CNC(=O)C[C@H]1CC[C@@H]2NC[C@H](O)COC[C@H]2O1,-2,2,3,-2,4,nt,nt,
COC(=O)C1C(c2ccc(Cl)cc2)CC2CCC1N2C (stereo unspecified),1,-3,3,-2,5,nt,nt,
CCCCCn1c(=O)c(C(=O)Nc2ccccc2N)c(O)c2ccccc21,5,1,3,-3,2,10,nt,
CCOC(=O)C1=C(C(=O)OCC)C2(c3ccccc3)c3ccccc3C1(C)N2C (stereo unspecified),-31,-37,5,-5,-87,nt,nt,

# Source: PubChem BioAssay
